# Measured values from different studies.
# Target: Serine/threonine-protein kinase 17A (STK17A, Homo sapiens, UniProt Q9UEE5)
# Effect on: enzyme activity
# Sequence (Q9UEE5 1-414, as in one of the studies): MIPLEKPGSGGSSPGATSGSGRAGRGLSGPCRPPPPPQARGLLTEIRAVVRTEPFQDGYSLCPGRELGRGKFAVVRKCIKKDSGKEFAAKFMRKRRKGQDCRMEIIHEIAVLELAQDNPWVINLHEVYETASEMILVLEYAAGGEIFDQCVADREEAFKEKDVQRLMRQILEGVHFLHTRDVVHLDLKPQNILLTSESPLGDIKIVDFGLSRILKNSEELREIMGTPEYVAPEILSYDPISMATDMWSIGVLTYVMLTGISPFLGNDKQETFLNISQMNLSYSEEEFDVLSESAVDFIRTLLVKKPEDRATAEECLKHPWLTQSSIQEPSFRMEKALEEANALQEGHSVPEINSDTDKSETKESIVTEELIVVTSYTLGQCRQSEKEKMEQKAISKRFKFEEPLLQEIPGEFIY
mode,technique,tested at,remaining activity,SMILES
inhibitor,,10 µM,100%,CCN(CC)c1ccc(C2=NNC(=O)CC2C)cc1[N+](=O)[O-] (centres unmarked)
inhibitor,radiometric,1 µM,100%,Cc1cnc(NC2CCOCC2)nc1-n1cnc(C(=O)NC(CN)c2cc(F)cc(Cl)c2)c1 (centres unmarked)
inhibitor,,10 µM,7%,CCCOc1ccc(OC)c(F)c1C(=O)c1ccc(C(=O)N[C@@H]2CNC[C@H]2NC(=O)c2ccc3[nH]ncc3c2)cc1
inhibitor,,1 µM,70%,COc1cc(Cl)c(C(=O)N[C@@H](CN[C@H]2CC[C@@H](N)CC2)Cc2ccc(C#N)cc2)cc1-c1ccc(CN[C@H](C)c2ccc(C)cc2)o1
inhibitor,,0.5 µM,98.2%,O=c1cc(-c2cccc3c2Sc2ccccc2S3)oc(N2CCOCC2)c1
,,23.5 nM,100%,Cc1ccc(C(=O)Nc2ccc(CN3CCN(C)CC3)c(C(F)(F)F)c2)cc1C#Cc1cnc2cccnn12
inhibitor,radiometric,1 µM,63%,Cc1nn(CC(F)(F)F)cc1Nc1ncc(Br)c(NCCc2cnc[nH]2)n1
inhibitor,,5 µM,98.4%,O=C(Nc1cnn(-c2csc(C(=O)NC3COC3)c2)c1)Nc1ccccc1Cl
inhibitor,radiometric,1 µM,93%,Cc1nn(CC(F)(F)F)cc1Nc1ncc(Br)c(NCc2ccc(S(N)(=O)=O)cc2)n1
inhibitor,,5 µM,89.4%,O=C(Nc1cnn(-c2csc(C(=O)NC3COC3)c2)c1)Nc1c(F)cccc1Cl
inhibitor,radiometric,1 µM,108%,NS(=O)(=O)c1ccc(CNc2nc(Nc3cccc(CN4CCOCC4)c3)ncc2C2CC2)cc1
inhibitor,radiometric,1 µM,80%,CC(C)(C)c1nc2c(s1)c1nc(N)ncc1c1ccc(NS(=O)(=O)c3c(F)cccc3F)c(F)c12
inhibitor,radiometric,1 µM,105%,Cc1nn(CC(F)(F)F)cc1Nc1ncc(C2CC2)c(NCc2ccc(S(N)(=O)=O)cc2)n1
inhibitor,,1 µM,106%,CC(C)(O)[C@H]1CC[C@H](Nc2ccc3ncc(-c4cccc(C(F)(F)F)c4)n3n2)CC1
